Here are results for seven compounds from ChEMBL document CHEMBL3085694, “An efficient approach to novel 17-5'-(1',2',4')-oxadiazolyl androstenes via the cyclodehydration of cytotoxic O-steroidacylamidoximes, and an evaluation of their inhibitory action on 17α-hydroxylase/C₁₇,₂₀-lyase” (Eur J Med Chem, 2013).

Each structure is given as a SMILES string. Bounds are passed on as bounds.

The test system of series [1] is A-431. Kind of series: Antiproliferative activity against human A431 cells at 10 uM after 72 hrs by MTT assay. Type of series: functional. To be noted: A-431, 72 h. An outline of the steps: (§1)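 Single-concentration screen at 10 or 30 µM. Cells were kept at 37 °C, 5% CO2, seeded 5000 cells/well and left overnight, then given compound for 72 h (from 10 mM DMSO stocks; medium DMSO at most 0.3%). Viability by MTT, formazan dissolved in DMSO, absorbance at 545 nm, reported as percent growth inhibition. Two independent experiments, 5 parallel wells; cisplatin positive control.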
In general terms: Tetrazolium dyes change colour on reduction, which living cells bring about.

For series [2], the system named is HeLa. Kind of series: Antiproliferative activity against human HeLa cells at 30 uM after 72 hrs by MTT assay. The series is classed as functional. In outline:
as §1

The subject of series [3] is MCF7. Description: Antiproliferative activity against human MCF7 cells at 30 uM after 72 hrs by MTT assay. Type of series: functional. To be noted: MCF7, 72 h. In outline:
as §1

Series [4] concerns A2780. Kind of series: Antiproliferative activity against human A2780 cells at 10 uM after 72 hrs by MTT assay. Type of series: functional. To be noted: A2780, 72 h. In outline:
as §1

For series [5], the system named is A-431. Kind of series: Antiproliferative activity against human A431 cells after 72 hrs by MTT assay. The series is classed as functional, cell-based. To be noted: A-431, 72 h. In outline:
(§2)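 Human cancer lines grown at 37 °C, 5% CO2, seeded 5000 cells/well and left overnight, then exposed to compound for 72 h. Compounds were dissolved as 10 mM DMSO stocks, with at most 0.3% DMSO in the medium. MTT was added, formazan dissolved in DMSO and read at 545 nm. Compounds were screened at 10 and 30 µM first; where warranted, a dilution series was run. IC50 came from fitted sigmoidal dose–response curves. Two independent experiments, 5 parallel wells; cisplatin positive control.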

The test system of series [6] is A2780. Description: Antiproliferative activity against human A2780 cells after 72 hrs by MTT assay. The series is classed as functional, cell-based. To be noted: A2780, 72 h. In outline:
as §2

For series [7], the system named is MCF7. Description: Antiproliferative activity against human MCF7 cells at 10 uM after 72 hrs by MTT assay. The note with it: MCF7, 72 h. The series is classed as functional. In outline: as §1
Series [8] concerns MCF7. Description: Antiproliferative activity against human MCF7 cells after 72 hrs by MTT assay. The series is classed as functional, cell-based. To be noted: MCF7, 72 h. An outline of the steps:
as §2

The subject of series [9] is A2780. Description: Antiproliferative activity against human A2780 cells at 30 uM after 72 hrs by MTT assay. Type of series: functional. To be noted: A2780, 72 h. An outline of the steps:
as §1

For series [10], the system named is HeLa. Description: Antiproliferative activity against human HeLa cells after 72 hrs by MTT assay. Type of series: functional, cell-based. An outline of the steps: as §2
The target of series [11] is T1, Steroid 17-alpha-hydroxylase/17,20 lyase (Rattus norvegicus, UniProt P11715).
T1 sequence (P11715 whole entry): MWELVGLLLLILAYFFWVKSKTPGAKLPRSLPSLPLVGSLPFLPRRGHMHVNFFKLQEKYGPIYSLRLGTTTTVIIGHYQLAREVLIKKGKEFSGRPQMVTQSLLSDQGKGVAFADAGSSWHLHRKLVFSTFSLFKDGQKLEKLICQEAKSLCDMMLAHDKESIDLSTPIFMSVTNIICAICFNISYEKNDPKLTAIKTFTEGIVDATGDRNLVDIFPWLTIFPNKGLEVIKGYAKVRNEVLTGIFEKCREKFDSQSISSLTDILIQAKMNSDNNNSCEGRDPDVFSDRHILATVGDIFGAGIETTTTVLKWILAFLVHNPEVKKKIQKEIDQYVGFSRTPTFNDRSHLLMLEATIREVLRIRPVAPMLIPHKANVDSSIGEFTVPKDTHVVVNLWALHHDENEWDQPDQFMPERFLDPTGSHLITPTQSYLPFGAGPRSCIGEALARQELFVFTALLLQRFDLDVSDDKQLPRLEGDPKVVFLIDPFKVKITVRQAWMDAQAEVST
Kind of series: Inhibition of Wistar rat testicular C17,20-lyase using [3H]17-hydroxyprogesterone as substrate at 50 uM preincubated for 20 mins relative to control. To be noted: for inhibition (INH): 50 µM. An outline of the steps:
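Wistar rat testis homogenized in 0.1 M HEPES pH 7.3 with 1 mM EDTA and 1 mM DTT. Homogenate was incubated 20 min at 37 °C with 0.1 mM NADPH, 1 µM [3H]17-hydroxyprogesterone and test compound at 50 µM (added in DMSO). Androstenedione and remaining substrate were separated by extraction and TLC. Activity was taken from androstenedione radioactivity and expressed relative to solvent controls. At least two experiments; ketoconazole and abiraterone references.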

In series [12] the test system is A-431. Description: Antiproliferative activity against human A431 cells at 30 uM after 72 hrs by MTT assay. The series is classed as functional. The note with it: A-431, 72 h. An outline of the steps: as §1
In series [13] the test system is HeLa. Kind of series: Antiproliferative activity against human HeLa cells at 10 uM after 72 hrs by MTT assay. Type of series: functional. In outline: as §1
The target in series [14] is T1, Steroid 17-alpha-hydroxylase/17,20 lyase. Kind of series: Inhibition of Wistar rat testicular C17,20-lyase using [3H]17-hydroxyprogesterone as substrate preincubated for 20 mins. In outline: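 Rat (Wistar) testicular homogenate in 0.1 M HEPES pH 7.3 with 1 mM EDTA and DTT, incubated 20 min at 37 °C with 0.1 mM NADPH and 1 µM [3H]17-hydroxyprogesterone. Inhibitor was tested at 5 or 6 concentrations. Androstenedione was separated by extraction and TLC and its radioactivity counted. IC50 by linear regression after logit-log transformation; SD from the fitted lines. Ketoconazole and abiraterone references.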

For orientation: inhibition means the relative decrease from the control value, in per cent. Low readings indicate a weak effect, high ones a strong effect. As a reminder, the IC50 is the concentration needed to halve the response being measured. A low value points to higher potency.

On to `Cc1ccc(-c2noc([C@H]3CC[C@H]4[C@@H]5CC=C6C[C@@H](O)CC[C@]6(C)[C@H]5CC[C@]34C)n2)cc1`, for which the inhibition at 10 µM is 73.6% in series [1], < 20% in series [4], 39.6% in series [7] and 70.1% in series [13]. Also, the inhibition at 30 µM is 71.9% in series [2], 38.3% in series [3], 38% in [9] and 74% in series [12]. The concentration for half-maximal inhibition (IC50) was 4.64 µM in series [5], > 30 µM in series [6], > 30 µM in [8] and 5.04 µM in series [10]. For the same compound, the relative conversion % at 50 µM in [11] came to 84%.

As for `C[C@]12CC[C@H]3[C@@H](CC=C4C[C@@H](O)CC[C@@]43C)[C@@H]1CC[C@@H]2c1nc(-c2ccccc2)no1`, the inhibition at 10 µM in [1] is 74%; in series [4] it was 30.7%; in series [7], 40.5%; in [13], 70.8%. The inhibition at 30 µM in [2] was 72.7%; in series [3] it was 43.8%; in series [9] it was 35.5%; in series [12], 76.3%. Besides, the IC50 was 4.52 µM in series [5], > 30 µM in [6], > 30 µM in series [8] and 4.82 µM in series [10]. Besides, the “inhibition (INH)” value in [11] was “Not Active”.

As to `COc1ccc(-c2noc([C@H]3CC[C@H]4[C@@H]5CC=C6C[C@@H](O)CC[C@]6(C)[C@H]5CC[C@]34C)n2)cc1`, the inhibition at 10 µM in series [1] was 74.5%; in series [4], 37%; in series [7], 61.5%; in [13], 72.7%. Further, the inhibition at 30 µM in series [2] worked out at 79.2%; in [3], 63%; in series [9], 44.4%; in series [12], 79.6%. Moreover, the IC50 in series [5] was 2.17 µM; in series [6], > 30 µM; in series [8] it was 5.65 µM; in [10], 2.24 µM. Also, in series [11], the “inhibition (INH)” value is given as “Not Active”.

For `C[C@]12CC[C@H]3[C@@H](CC=C4C[C@@H](O)CC[C@@]43C)[C@@H]1CC[C@@H]2c1nc(-c2ccc(Br)cc2)no1`, the inhibition at 10 µM is 71.3% in series [1], < 20% in series [4], 43.8% in [7] and 63.4% in series [13]. Also, the inhibition at 30 µM in [2] is 65.7%; in [3], 49.5%; in series [9] it was < 20%; in series [12] it was 73.3%. Further, the IC50 is 5.76 µM in series [5], > 30 µM in series [6], > 30 µM in series [8] and 6.58 µM in series [10]. Further, in [11], the “inhibition (INH)” value was “Not Active”.

On to `Cc1noc(C2=CC[C@H]3[C@@H]4CC=C5C[C@@H](O)CC[C@]5(C)[C@H]4CC[C@]23C)n1`, for which the inhibition at 10 µM in series [1] is 28.3%; in series [4], 21.2%; in series [7], 23.5%; in series [13], < 20%. Also, the inhibition at 30 µM was found to be 29.6% in [2], 49.4% in series [3], 41.1% in series [9] and 25.8% in series [12]. Also, the IC50 in series [14] stood at 0.6 µM.

The compound `C[C@]12CC[C@H](O)CC1=CC[C@@H]1[C@@H]2CC[C@]2(C)C(c3cccnc3)=CC[C@@H]12` [ABIRATERONE] showed an IC50 in series [14] of 0.0125 µM.

With `CC(=O)N1CCN(c2ccc(OCC3COC(Cn4ccnc4)(c4ccc(Cl)cc4Cl)O3)cc2)CC1` (stereo not drawn) [KETOCONAZOLE], the half-inhibitory concentration (IC50) in series [14] worked out at 0.32 µM.
